Results taken from ChEMBL document CHEMBL1139384, “First Cdc7 kinase inhibitors: pyrrolopyridinones as potent and orally active antitumor agents. 2. Lead discovery” (J Med Chem, 2009).
Activity calls are given as the source filed them. The calls are words filed in the database; no cut-off is given here.

Columns and labels:
[1] = molecular target: Fibroblast growth factor receptor 1 (Homo sapiens, UniProt P11362); assay: Inhibition of FGFR1
[2] = molecular target: Serine/threonine-protein kinase Nek6 (Homo sapiens, UniProt Q9HC98); assay: Inhibition of NEK6
Chain of Serine/threonine-protein kinase Nek6 (Q9HC98 whole entry): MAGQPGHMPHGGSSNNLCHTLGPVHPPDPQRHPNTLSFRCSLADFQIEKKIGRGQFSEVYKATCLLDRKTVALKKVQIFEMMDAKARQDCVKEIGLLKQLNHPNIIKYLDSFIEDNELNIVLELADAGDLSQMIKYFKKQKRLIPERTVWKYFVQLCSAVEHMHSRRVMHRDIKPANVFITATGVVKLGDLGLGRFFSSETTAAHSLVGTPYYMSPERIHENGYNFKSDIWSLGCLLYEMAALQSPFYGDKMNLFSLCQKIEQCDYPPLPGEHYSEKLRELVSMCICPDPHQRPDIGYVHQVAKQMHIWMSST

[3] = molecular target: Serine/threonine-protein kinase NIM1 (Homo sapiens, UniProt Q8IY84); assay: Inhibition of NIM1
Chain of Serine/threonine-protein kinase NIM1 (Q8IY84 whole entry): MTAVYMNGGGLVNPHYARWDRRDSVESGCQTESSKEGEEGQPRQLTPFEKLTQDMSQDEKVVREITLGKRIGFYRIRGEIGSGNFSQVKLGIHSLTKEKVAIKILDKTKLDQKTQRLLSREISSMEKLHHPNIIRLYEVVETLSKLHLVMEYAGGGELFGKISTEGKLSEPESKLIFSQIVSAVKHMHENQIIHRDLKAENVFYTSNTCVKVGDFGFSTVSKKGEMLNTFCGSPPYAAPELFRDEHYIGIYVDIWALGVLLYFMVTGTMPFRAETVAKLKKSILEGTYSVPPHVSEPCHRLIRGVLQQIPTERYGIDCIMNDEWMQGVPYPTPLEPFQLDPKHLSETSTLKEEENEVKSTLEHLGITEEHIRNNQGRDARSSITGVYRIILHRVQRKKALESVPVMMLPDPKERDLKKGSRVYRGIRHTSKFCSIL

[4] = molecular target: STE20-like serine/threonine-protein kinase (Homo sapiens, UniProt Q9H2G2); assay: Inhibition of STLK2
[5] = AUC (0 to infinity) in nu/nu mouse at 10 mg/kg, iv administered as single dose; type: ADME, organism-based; parameters: dose 10 mg/kg, route intravenous, time infinity; conditions: plasma
Outline: (§1)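 Single iv or oral dose in 5% dextrose to overnight-fasted animals. Nu/Nu mice: males, 3 per route, saphenous bleeds to 24 h. Han-Wistar rats: males, 3 per route, jugular bleeds to 24 h. Beagle dogs: 2 per sex, iv and po crossover 2 weeks apart, jugular bleeds to 48 h. Plasma by LC/MS/MS; noncompartmental parameters, AUC by linear trapezoid with extrapolation.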

[6] = Clearance in nu/nu mouse at 10 mg/kg, iv administered as single dose; type: ADME, organism-based; parameters: dose 10 mg/kg, route intravenous; conditions: in vivo; outline: as §1
[7] = Volume of distribution at steady state in nu/nu mouse at 10 mg/kg, iv administered as single dose; type: ADME, organism-based; parameters: dose 10 mg/kg, route intravenous; conditions: in vivo, read-out: Vdss
Outline: (§2)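 Overnight-fasted male Nu/Nu mice got a single 10 mg/kg dose in 5% dextrose, iv or po, three mice per route. Saphenous blood was drawn at 0.083 (iv) or 0.25 (po), 0.5, 1, 6 and 24 h. Plasma was assayed by LC/MS/MS and analysed noncompartmentally. Tmax is the observed peak time, Vss = CL·MRT, and F is the ratio of dose-normalized AUC∞ po/iv.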

[8] = Half life in nu/nu mouse at 10 mg/kg, iv administered as single dose; type: ADME, organism-based; parameters: dose 10 mg/kg, route intravenous; conditions: in vivo; outline: as §1
[9] = Tmax in nu/nu mouse at 10 mg/kg, po administered as single dose; type: ADME, organism-based; parameters: dose 10 mg/kg, route oral; conditions: in vivo; outline: as §2
Rattus norvegicus [10] = assay: AUC (0 to infinity) in Wistar rat at 10 mg/kg, iv administered as single dose; type: ADME, organism-based, Plasma; parameters: time infinity, dose 10 mg/kg, route intravenous; conditions: in vivo; outline: as §1
[11] = Volume of distribution at steady state in Wistar rat at 10 mg/kg, iv administered as single dose; type: ADME, organism-based; parameters: dose 10 mg/kg, route intravenous; conditions: in vivo, read-out: Vdss
Outline: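 Overnight-fasted male Han-Wistar rats got a single 10 mg/kg iv dose in 5% dextrose, three per leg. Jugular blood was drawn from 0.083 to 24 h. Urine was collected over 0–6 and 6–24 h. Plasma and urine were assayed by LC/MS/MS and analysed noncompartmentally. Vss = CL·MRT.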

[12] = Cmax in Beagle dog at 5 mg/kg, iv administered as single dose; type: ADME, organism-based, Canis lupus familiaris; parameters: dose 5 mg/kg, route intravenous; conditions: in vivo; outline: as §1
[13] = AUC (0 to infinity) in Beagle dog at 5 mg/kg, iv administered as single dose; type: ADME, organism-based, Canis lupus familiaris; parameters: time infinity, dose 5 mg/kg, route intravenous; conditions: plasma; outline: as §1
MCF7 = assay: Antiproliferative activity against human MCF7 cells after 72 hrs by luciferase based assay; type: functional, cell-based; conditions: MCF7, 72 h
[14] = Antiproliferative activity against human […] cells after 72 hrs by luciferase based assay; type: functional, cell-based
Outline: (§3)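 Cells seeded at 2500–5000/well in complete medium (RPMI1640, McCoy's or DMEM with 10% FCS, by line); compound added after 24 h, 72 h at 37 °C, 5% CO2.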

HT-29 = assay: Antiproliferative activity against human HT-29 cells after 72 hrs by luciferase based assay; type: functional, cell-based; conditions: HT-29, 72 h; outline: as §3
[15] = Antiproliferative activity against human SW403 cells after 72 hrs by luciferase based assay; type: functional, cell-based; conditions: SW-403, 72 h; outline: as §3
[16] = Antiproliferative activity against human NCI-H929 cells after 72 hrs by luciferase based assay; type: functional, cell-based; conditions: NCI-H929, 72 h; outline: as §3
OPM-2 = assay: Antiproliferative activity against human OPM2 cells after 72 hrs by luciferase based assay; type: functional, cell-based; conditions: OPM-2, 72 h; outline: as §3
HeLa [17] = assay: Inhibition of DNA synthesis in human HeLa cells at 3 uM assessed as bromodeoxyuridine incorporation; type: functional; parameters: scale not given: the % may be the effect or the level left
Outline: (§4)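 Logarithmically growing HeLa cells exposed to 3 µM for set times, labelled with 50 µM BrdU, fixed in 70% ethanol. DNA content by propidium iodide with RNase A, 30 min at 37 °C; BrdU by FITC anti-BrdU after 2N HCl denaturation; percent positive cells by FACS.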

HeLa [18] = assay: Inhibition of DNA synthesis in human HeLa cells at 3 uM assessed as bromodeoxyuridine incorporation after 3 hrs; type: functional; parameters: scale not given: the % may be the effect or the level left; outline: as §4
HeLa [19] = assay: Inhibition of DNA synthesis in human HeLa cells at 3 uM assessed as bromodeoxyuridine incorporation after 24 hrs; type: functional; parameters: scale not given: the % may be the effect or the level left; outline: as §4
HeLa [20] = assay: Cell cycle arrest in human HeLa cells assessed as accumulation at S phase at 3 uM by fluorescence activated cell sorting; type: functional, cell-based; outline: as §4
[21] = molecular target: Cell division cycle 7-related protein kinase (Homo sapiens, UniProt O00311); assay: Inhibition of human Cdc7 in human A2780 cells assessed as inhibition of Ser53 phosphorylation of Mcm2 protein after 4 hrs; type: cell-based
Chain of Cell division cycle 7-related protein kinase (O00311 whole entry, looked up): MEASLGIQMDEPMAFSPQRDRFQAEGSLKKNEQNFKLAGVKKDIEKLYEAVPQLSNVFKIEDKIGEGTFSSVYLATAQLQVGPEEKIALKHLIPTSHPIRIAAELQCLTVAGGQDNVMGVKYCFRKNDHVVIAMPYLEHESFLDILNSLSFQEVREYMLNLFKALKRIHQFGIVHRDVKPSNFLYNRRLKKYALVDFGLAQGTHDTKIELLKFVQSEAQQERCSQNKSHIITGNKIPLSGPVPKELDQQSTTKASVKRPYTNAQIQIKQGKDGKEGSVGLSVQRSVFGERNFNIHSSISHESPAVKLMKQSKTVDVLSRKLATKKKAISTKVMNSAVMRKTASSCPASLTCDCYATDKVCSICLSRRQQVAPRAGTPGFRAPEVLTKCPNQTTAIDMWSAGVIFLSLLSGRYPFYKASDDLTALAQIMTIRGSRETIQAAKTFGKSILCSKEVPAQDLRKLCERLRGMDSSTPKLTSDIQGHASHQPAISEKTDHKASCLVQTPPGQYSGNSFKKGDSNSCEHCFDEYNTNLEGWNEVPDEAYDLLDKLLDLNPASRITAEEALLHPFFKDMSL
Outline: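 A2780 cells exposed for 4 h to a range of concentrations, then lysed in 50 mmol/L Tris-HCl pH 6.8, 1% SDS, 1 mmol/L DTT and sonicated 10 s. 15 µg protein per lane ([…]) was taken for Western blot with phospho-specific antibodies to MCM2 Ser40 and Ser53.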

Cytochrome P450 2C8 = Cytochrome P450 2C8 (Homo sapiens, UniProt P10632); assay: Inhibition of human CYP2C8; type: ADME
Chain of Cytochrome P450 2C8 (P10632 whole entry): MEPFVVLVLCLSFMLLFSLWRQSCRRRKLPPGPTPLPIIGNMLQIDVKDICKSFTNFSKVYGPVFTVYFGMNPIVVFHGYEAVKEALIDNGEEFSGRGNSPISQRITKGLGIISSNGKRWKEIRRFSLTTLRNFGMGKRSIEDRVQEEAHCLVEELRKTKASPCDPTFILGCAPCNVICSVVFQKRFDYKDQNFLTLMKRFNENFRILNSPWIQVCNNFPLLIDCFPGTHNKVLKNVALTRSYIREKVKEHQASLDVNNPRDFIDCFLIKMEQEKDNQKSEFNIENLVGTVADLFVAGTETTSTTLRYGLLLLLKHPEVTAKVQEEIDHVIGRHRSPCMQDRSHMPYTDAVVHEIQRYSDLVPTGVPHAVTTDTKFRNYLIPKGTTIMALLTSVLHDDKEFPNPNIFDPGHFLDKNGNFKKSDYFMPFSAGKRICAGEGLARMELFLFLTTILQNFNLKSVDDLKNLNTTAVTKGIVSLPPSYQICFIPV

Cytochrome P450 3A4 = Cytochrome P450 3A4 (Homo sapiens, UniProt P08684); assay: Inhibition of human CYP3A4; type: ADME
Chain of Cytochrome P450 3A4 (P08684 whole entry): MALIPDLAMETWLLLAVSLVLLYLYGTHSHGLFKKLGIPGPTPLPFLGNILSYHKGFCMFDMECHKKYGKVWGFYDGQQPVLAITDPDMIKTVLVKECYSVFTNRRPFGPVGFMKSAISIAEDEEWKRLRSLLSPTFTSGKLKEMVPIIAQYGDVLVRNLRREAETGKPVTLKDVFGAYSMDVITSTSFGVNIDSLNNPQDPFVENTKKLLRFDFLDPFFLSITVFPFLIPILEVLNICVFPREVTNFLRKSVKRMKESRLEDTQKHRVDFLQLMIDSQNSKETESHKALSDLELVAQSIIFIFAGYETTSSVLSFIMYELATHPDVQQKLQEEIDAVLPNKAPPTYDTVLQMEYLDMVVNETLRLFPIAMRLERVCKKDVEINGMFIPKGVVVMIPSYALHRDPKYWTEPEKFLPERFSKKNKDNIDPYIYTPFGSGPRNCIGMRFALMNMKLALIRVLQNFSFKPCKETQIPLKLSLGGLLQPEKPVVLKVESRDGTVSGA

A2780 = assay: Antitumor activity against human A2780 cells xenografted in CDI nu/nu mouse assessed as tumor growth inhibition at 60 mg/kg, po administered for 10 days; type: functional; conditions: A2780, 240 h, read-out: TGI
Rattus norvegicus [22] = assay: Antitumor activity against DMBA-induced mammary carcinoma in CD OFA rat assessed as duration of tumor stabilization maintenance at 20 mg/kg, po administered for 10 days; type: functional
Outline: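 DMBA tumors induced in female CD OFA rats by single intragastric 20 mg DMBA in sesame oil; after about 50 days, rats with a mammary tumor of at least 1 cm given 20 mg/kg orally twice daily for 10 days in glucose solution, or vehicle; 10 per group; tumor volume by Vernier calipers.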

[23] = molecular target: Cyclin-dependent kinase 2 (Homo sapiens, UniProt P24941); assay: Inhibition of Cdk2A
[24] = Inhibition of Cdk2E
[25] = molecular target: Tyrosine-protein kinase ABL1 (Homo sapiens, UniProt P00519); assay: Inhibition of ABL
Chain of Tyrosine-protein kinase ABL1 (P00519 whole entry): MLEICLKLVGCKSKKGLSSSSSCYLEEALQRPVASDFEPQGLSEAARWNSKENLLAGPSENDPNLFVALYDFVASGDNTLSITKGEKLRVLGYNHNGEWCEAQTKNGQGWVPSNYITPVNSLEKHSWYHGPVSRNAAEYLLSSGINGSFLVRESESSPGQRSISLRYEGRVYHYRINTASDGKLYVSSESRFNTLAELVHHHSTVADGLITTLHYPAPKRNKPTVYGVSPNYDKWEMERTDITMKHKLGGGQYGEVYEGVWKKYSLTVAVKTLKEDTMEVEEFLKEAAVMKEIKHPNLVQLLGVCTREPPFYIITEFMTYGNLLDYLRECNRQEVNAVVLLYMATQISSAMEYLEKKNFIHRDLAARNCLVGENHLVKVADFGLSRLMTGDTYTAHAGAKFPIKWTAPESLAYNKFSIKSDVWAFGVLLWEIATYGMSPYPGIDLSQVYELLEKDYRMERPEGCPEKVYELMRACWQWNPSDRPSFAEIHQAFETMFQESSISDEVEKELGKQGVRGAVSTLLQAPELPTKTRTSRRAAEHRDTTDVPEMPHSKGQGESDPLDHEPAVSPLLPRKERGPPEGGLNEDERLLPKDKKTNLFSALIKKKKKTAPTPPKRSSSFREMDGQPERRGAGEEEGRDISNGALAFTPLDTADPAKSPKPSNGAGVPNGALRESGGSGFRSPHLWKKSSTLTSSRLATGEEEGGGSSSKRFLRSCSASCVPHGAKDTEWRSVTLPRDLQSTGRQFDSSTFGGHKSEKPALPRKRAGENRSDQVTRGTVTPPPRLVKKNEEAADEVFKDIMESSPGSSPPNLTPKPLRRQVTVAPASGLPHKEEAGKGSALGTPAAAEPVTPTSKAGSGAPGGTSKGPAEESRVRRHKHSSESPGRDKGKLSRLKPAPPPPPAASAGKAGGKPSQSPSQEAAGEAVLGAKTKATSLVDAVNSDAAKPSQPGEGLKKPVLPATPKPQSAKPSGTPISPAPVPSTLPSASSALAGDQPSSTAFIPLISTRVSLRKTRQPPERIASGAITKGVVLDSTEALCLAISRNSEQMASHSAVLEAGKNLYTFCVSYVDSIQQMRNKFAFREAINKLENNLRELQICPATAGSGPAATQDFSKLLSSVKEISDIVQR

[26] = molecular target: RAC-alpha serine/threonine-protein kinase (Homo sapiens, UniProt P31749); assay: Inhibition of AKT1
Chain of RAC-alpha serine/threonine-protein kinase (P31749 whole entry): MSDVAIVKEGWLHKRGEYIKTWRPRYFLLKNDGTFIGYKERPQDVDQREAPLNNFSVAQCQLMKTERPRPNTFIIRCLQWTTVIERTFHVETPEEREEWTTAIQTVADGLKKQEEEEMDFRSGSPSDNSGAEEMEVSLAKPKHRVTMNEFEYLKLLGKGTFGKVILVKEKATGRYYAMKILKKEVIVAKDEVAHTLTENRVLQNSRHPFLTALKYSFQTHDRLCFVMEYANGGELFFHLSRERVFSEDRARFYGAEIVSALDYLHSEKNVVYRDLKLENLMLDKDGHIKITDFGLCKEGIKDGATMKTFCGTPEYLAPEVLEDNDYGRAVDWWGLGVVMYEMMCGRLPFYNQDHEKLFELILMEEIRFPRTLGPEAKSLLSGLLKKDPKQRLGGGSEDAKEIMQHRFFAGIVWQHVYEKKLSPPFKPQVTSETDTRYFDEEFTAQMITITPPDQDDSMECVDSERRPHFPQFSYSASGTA

[27] = molecular target: Mitogen-activated protein kinase 1 (Homo sapiens, UniProt P28482)
Chain of Mitogen-activated protein kinase 1 (P28482 whole entry): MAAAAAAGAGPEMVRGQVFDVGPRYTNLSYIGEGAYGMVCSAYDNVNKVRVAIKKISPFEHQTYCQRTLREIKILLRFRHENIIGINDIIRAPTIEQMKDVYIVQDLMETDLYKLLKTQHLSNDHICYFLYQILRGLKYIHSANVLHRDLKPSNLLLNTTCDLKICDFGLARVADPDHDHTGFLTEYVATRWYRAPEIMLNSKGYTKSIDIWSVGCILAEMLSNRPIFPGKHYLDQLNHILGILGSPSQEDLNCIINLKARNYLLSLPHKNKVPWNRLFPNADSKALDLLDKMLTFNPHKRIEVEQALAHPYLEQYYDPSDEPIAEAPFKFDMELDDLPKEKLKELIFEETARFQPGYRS

[28] = Tmax in Wistar rat at 20 mg/kg, po administered as single dose; conditions: in vivo

SMILES: Nc1nccc(-c2cc3c([nH]2)[C@@H](CCF)CNC3=O)n1
- IC50 [1]: > 4000 nM
- IC50 [2]: > 4000 nM
- IC50 [3]: > 4000 nM
- IC50 [4]: > 4000 nM
- AUC(0-inf) [5]: 9.5 µM·h
- clearance [6]: 61.7 mL/min/kg
- Vd [7]: 2.6 L/kg
- half-life [8]: 60 min
- Tmax [9]: 30 min
- AUC (Rattus norvegicus [10]): 19.9 µM·h
- Vd [11]: 2.1 L/kg
- Cmax [12]: 8.9 µM
- AUC(0-inf) [13]: 6.3 µM·h
- IC50 (MCF7): 1100 nM
- IC50 [14]: 400 nM
- IC50 (HT-29): 4100 nM
- IC50 [15]: 600 nM
- IC50 [16]: 1200 nM
- IC50 (OPM-2): 3700 nM
- Activity (HeLa [17]): 35%
- Activity (HeLa [18]): 28%
- Activity (HeLa [19]): 3%
- Activity (HeLa [20]): Active
- MED [21]: 0.6 µM
- Activity (Cytochrome P450 2C8): Not Active
- Activity (Cytochrome P450 3A4): Not Active
- inhibition in vivo at 60 mg/kg (A2780): 68%
- Activity (Rattus norvegicus [22]): 35 days
- IC50 [23]: 138 nM
- IC50 [24]: 670 nM
- IC50 [25]: > 4000 nM
- IC50 [26]: > 4000 nM
- IC50 [27]: 846 nM
- Tmax [28]: 18 min
